Laboratory results published in ChEMBL document CHEMBL1137500, “Inhibitors of type III secretion in Yersinia: design, synthesis and multivariate QSAR of 2-arylsulfonylamino-benzanilides” (Bioorg Med Chem, 2007).
Activity calls are given as the source filed them. The rule behind the calls is not given here.

Molecular target: Tyrosine-protein phosphatase YopH (Yersinia pseudotuberculosis serotype I (strain IP32953)) (UniProt P08538)
Experiment: Inhibition of Yersinia pseudotuberculosis YP3-pIB102 YopH at 100 uM
Procedure, shortened: (§1)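 Strain YPIII-pIB102 grown overnight at 26 °C in BHI with 25 µg/ml chloramphenicol. Diluted to OD600 0.08 in calcium-depleted BHI (5 mM EGTA, 20 mM MgCl2), with compound at 100, 50, 20 or 10 µM, and shaken 2 h at 37 °C. Culture aliquot added to 25 mM p-nitrophenyl phosphate, 40 mM MES pH 5.0 and 1.6 mM DTT for 15 min at 37 °C. Stopped with NaOH and read at A405. Triplicates; result is % inhibition of secreted YopH activity.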

Sequence of Tyrosine-protein phosphatase YopH (Yersinia pseudotuberculosis serotype I (strain IP32953)) (P08538 whole entry): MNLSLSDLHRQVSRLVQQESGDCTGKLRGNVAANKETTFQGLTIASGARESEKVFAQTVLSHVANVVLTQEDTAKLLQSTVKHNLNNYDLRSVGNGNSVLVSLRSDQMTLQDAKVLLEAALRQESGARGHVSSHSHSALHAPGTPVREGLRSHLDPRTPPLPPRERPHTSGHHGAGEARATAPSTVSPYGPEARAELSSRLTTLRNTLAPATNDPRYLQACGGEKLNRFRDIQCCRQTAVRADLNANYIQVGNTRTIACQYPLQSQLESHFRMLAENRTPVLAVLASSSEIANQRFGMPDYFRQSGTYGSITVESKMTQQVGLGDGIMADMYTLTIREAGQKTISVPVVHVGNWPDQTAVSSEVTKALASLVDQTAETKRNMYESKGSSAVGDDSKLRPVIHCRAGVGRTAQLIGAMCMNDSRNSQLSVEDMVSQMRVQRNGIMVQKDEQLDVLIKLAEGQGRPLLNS

Structure (SMILES) | inhibition
O=C(Nc1ccc(F)cc1)c1cc(F)c(F)cc1NS(=O)(=O)c1cccc(F)c1 | 70%
O=C(Nc1ccc(Cl)c(Cl)c1)c1cc(F)c(F)cc1NS(=O)(=O)c1cc(Cl)cc(Cl)c1O | 81%
COc1ccc(NC(=O)c2ccc(Cl)cc2NS(=O)(=O)c2ccc(Cl)c(Cl)c2)cc1 | 34%
O=C(Nc1ccc(Cl)c(Cl)c1)c1cc(Cl)ccc1NS(=O)(=O)c1cccc2nsnc12 | 63%
O=C(Nc1ccc2c(c1)OCO2)c1ccc(Cl)cc1NS(=O)(=O)c1ccc(Cl)c(Cl)c1 | 59%
O=C(Nc1ccc2c(c1)OCO2)c1ccc(Cl)cc1NS(=O)(=O)c1ccccc1 | 34%

System: Yersinia pseudotuberculosis
Experiment: Effect on T3S in Yersinia pseudotuberculosis 3 pIB29 assessed as inhibition of light emission at 100 uM by luciferase reporter gene assay
Procedure, shortened: (§2)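 Strain YPIII-pIB29 (yopE-luxAB transcriptional fusion, lacking YopH), grown overnight at ambient temperature in BHI with 5 mM EGTA and 20 mM MgCl2 to deplete calcium, then adjusted to OD600 0.15-0.25. Compounds in DMSO (≤1% final) at 100, 50, 20 or 10 µM final, in triplicate. Plates shaken 1 h at ambient temperature, then 2 h at 37 °C. Decanal added within 30 min and luminescence read at once. Result is % inhibition of light versus control.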

Structure (SMILES) | inhibition
O=C(Nc1ccc(F)cc1)c1cc(F)c(F)cc1NS(=O)(=O)c1cccc(F)c1 | 75%
O=C(Nc1ccc(Cl)c(Cl)c1)c1cc(F)c(F)cc1NS(=O)(=O)c1cc(Cl)cc(Cl)c1O | 92%
COc1ccc(NC(=O)c2ccc(Cl)cc2NS(=O)(=O)c2ccc(Cl)c(Cl)c2)cc1 | 72%
O=C(Nc1ccc(Cl)c(Cl)c1)c1cc(Cl)ccc1NS(=O)(=O)c1cccc2nsnc12 | 62%
O=C(Nc1ccc2c(c1)OCO2)c1ccc(Cl)cc1NS(=O)(=O)c1ccc(Cl)c(Cl)c1 | 69%
O=C(Nc1ccc2c(c1)OCO2)c1ccc(Cl)cc1NS(=O)(=O)c1ccccc1 | 15%

Molecular target: Tyrosine-protein phosphatase YopH (Yersinia pseudotuberculosis serotype I (strain IP32953)) (UniProt P08538)
Experiment: Inhibition of Yersinia pseudotuberculosis YP3-pIB102 YopH at 50 uM
Procedure, shortened: as §1

Structure (SMILES) | inhibition
O=C(Nc1ccc(F)cc1)c1cc(F)c(F)cc1NS(=O)(=O)c1cccc(F)c1 | 63%
O=C(Nc1ccc(Cl)c(Cl)c1)c1cc(F)c(F)cc1NS(=O)(=O)c1cc(Cl)cc(Cl)c1O | 80%
COc1ccc(NC(=O)c2ccc(Cl)cc2NS(=O)(=O)c2ccc(Cl)c(Cl)c2)cc1 | 35%
O=C(Nc1ccc(Cl)c(Cl)c1)c1cc(Cl)ccc1NS(=O)(=O)c1cccc2nsnc12 | 66%
O=C(Nc1ccc2c(c1)OCO2)c1ccc(Cl)cc1NS(=O)(=O)c1ccc(Cl)c(Cl)c1 | 64%
O=C(Nc1ccc2c(c1)OCO2)c1ccc(Cl)cc1NS(=O)(=O)c1ccccc1 | 25%

Molecular target: Tyrosine-protein phosphatase YopH (Yersinia pseudotuberculosis serotype I (strain IP32953)) (UniProt P08538)
Experiment: Inhibition of Yersinia pseudotuberculosis YP3-pIB102 YopH at 10 uM
Procedure, shortened: as §1

Structure (SMILES) | inhibition
O=C(Nc1ccc(F)cc1)c1cc(F)c(F)cc1NS(=O)(=O)c1cccc(F)c1 | 27%
O=C(Nc1ccc(Cl)c(Cl)c1)c1cc(F)c(F)cc1NS(=O)(=O)c1cc(Cl)cc(Cl)c1O | 57%
COc1ccc(NC(=O)c2ccc(Cl)cc2NS(=O)(=O)c2ccc(Cl)c(Cl)c2)cc1 | 35%
O=C(Nc1ccc(Cl)c(Cl)c1)c1cc(Cl)ccc1NS(=O)(=O)c1cccc2nsnc12 | 19%
O=C(Nc1ccc2c(c1)OCO2)c1ccc(Cl)cc1NS(=O)(=O)c1ccc(Cl)c(Cl)c1 | 33%
O=C(Nc1ccc2c(c1)OCO2)c1ccc(Cl)cc1NS(=O)(=O)c1ccccc1 | 14%

System: Yersinia pseudotuberculosis
Experiment: Growth inhibition of Yersinia pseudotuberculosis
Format: functional, organism-based
Procedure, shortened: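 Wild-type YPIII-pIB102 diluted to OD600 0.05-0.1 in BHI with 2.5 mM CaCl2. Grown at 37 °C with shaking, with compound at 10, 20, 50 or 100 µM. Absorbance read at 600 nm periodically, or at 595 nm hourly, over six hours and compared with the control growth curve.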

Structure (SMILES) | Activity
O=C(Nc1ccc(F)cc1)c1cc(F)c(F)cc1NS(=O)(=O)c1cccc(F)c1 | inactive
O=C(Nc1ccc(Cl)c(Cl)c1)c1cc(F)c(F)cc1NS(=O)(=O)c1cc(Cl)cc(Cl)c1O | inactive
COc1ccc(NC(=O)c2ccc(Cl)cc2NS(=O)(=O)c2ccc(Cl)c(Cl)c2)cc1 | inactive
O=C(Nc1ccc(Cl)c(Cl)c1)c1cc(Cl)ccc1NS(=O)(=O)c1cccc2nsnc12 | inactive
O=C(Nc1ccc2c(c1)OCO2)c1ccc(Cl)cc1NS(=O)(=O)c1ccc(Cl)c(Cl)c1 | inactive
O=C(Nc1ccc2c(c1)OCO2)c1ccc(Cl)cc1NS(=O)(=O)c1ccccc1 | inactive

System: Yersinia pseudotuberculosis
Experiment: Effect on T3S in Yersinia pseudotuberculosis 3 pIB29 assessed as inhibition of light emission at 20 uM by luciferase reporter gene assay
Procedure, shortened: as §2

Structure (SMILES) | inhibition
O=C(Nc1ccc(F)cc1)c1cc(F)c(F)cc1NS(=O)(=O)c1cccc(F)c1 | 51%
O=C(Nc1ccc(Cl)c(Cl)c1)c1cc(F)c(F)cc1NS(=O)(=O)c1cc(Cl)cc(Cl)c1O | 85%
COc1ccc(NC(=O)c2ccc(Cl)cc2NS(=O)(=O)c2ccc(Cl)c(Cl)c2)cc1 | 67%
O=C(Nc1ccc(Cl)c(Cl)c1)c1cc(Cl)ccc1NS(=O)(=O)c1cccc2nsnc12 | 68%
O=C(Nc1ccc2c(c1)OCO2)c1ccc(Cl)cc1NS(=O)(=O)c1ccc(Cl)c(Cl)c1 | 66%
O=C(Nc1ccc2c(c1)OCO2)c1ccc(Cl)cc1NS(=O)(=O)c1ccccc1 | 7%

System: Yersinia pseudotuberculosis
Experiment: Effect on T3S in Yersinia pseudotuberculosis 3 pIB29 assessed as inhibition of light emission at 50 uM by luciferase reporter gene assay
Procedure, shortened: as §2

Structure (SMILES) | inhibition
O=C(Nc1ccc(F)cc1)c1cc(F)c(F)cc1NS(=O)(=O)c1cccc(F)c1 | 71%
O=C(Nc1ccc(Cl)c(Cl)c1)c1cc(F)c(F)cc1NS(=O)(=O)c1cc(Cl)cc(Cl)c1O | 92%
COc1ccc(NC(=O)c2ccc(Cl)cc2NS(=O)(=O)c2ccc(Cl)c(Cl)c2)cc1 | 72%
O=C(Nc1ccc(Cl)c(Cl)c1)c1cc(Cl)ccc1NS(=O)(=O)c1cccc2nsnc12 | 69%
O=C(Nc1ccc2c(c1)OCO2)c1ccc(Cl)cc1NS(=O)(=O)c1ccc(Cl)c(Cl)c1 | 74%
O=C(Nc1ccc2c(c1)OCO2)c1ccc(Cl)cc1NS(=O)(=O)c1ccccc1 | 10%

Molecular target: Tyrosine-protein phosphatase YopH (Yersinia pseudotuberculosis serotype I (strain IP32953)) (UniProt P08538)
Experiment: Inhibition of Yersinia pseudotuberculosis YP3-pIB102 YopH at 20 uM
Procedure, shortened: as §1

Structure (SMILES) | inhibition
O=C(Nc1ccc(F)cc1)c1cc(F)c(F)cc1NS(=O)(=O)c1cccc(F)c1 | 54%
O=C(Nc1ccc(Cl)c(Cl)c1)c1cc(F)c(F)cc1NS(=O)(=O)c1cc(Cl)cc(Cl)c1O | 82%
COc1ccc(NC(=O)c2ccc(Cl)cc2NS(=O)(=O)c2ccc(Cl)c(Cl)c2)cc1 | 60%
O=C(Nc1ccc(Cl)c(Cl)c1)c1cc(Cl)ccc1NS(=O)(=O)c1cccc2nsnc12 | 62%
O=C(Nc1ccc2c(c1)OCO2)c1ccc(Cl)cc1NS(=O)(=O)c1ccc(Cl)c(Cl)c1 | 60%
O=C(Nc1ccc2c(c1)OCO2)c1ccc(Cl)cc1NS(=O)(=O)c1ccccc1 | 19%

System: Yersinia pseudotuberculosis
Experiment: Effect on T3S in Yersinia pseudotuberculosis 3 pIB29 assessed as inhibition of light emission at 10 uM by luciferase reporter gene assay
Procedure, shortened: as §2

Structure (SMILES) | inhibition
O=C(Nc1ccc(F)cc1)c1cc(F)c(F)cc1NS(=O)(=O)c1cccc(F)c1 | 22%
O=C(Nc1ccc(Cl)c(Cl)c1)c1cc(F)c(F)cc1NS(=O)(=O)c1cc(Cl)cc(Cl)c1O | 69%
COc1ccc(NC(=O)c2ccc(Cl)cc2NS(=O)(=O)c2ccc(Cl)c(Cl)c2)cc1 | 43%
O=C(Nc1ccc(Cl)c(Cl)c1)c1cc(Cl)ccc1NS(=O)(=O)c1cccc2nsnc12 | 48%
O=C(Nc1ccc2c(c1)OCO2)c1ccc(Cl)cc1NS(=O)(=O)c1ccc(Cl)c(Cl)c1 | 37%
O=C(Nc1ccc2c(c1)OCO2)c1ccc(Cl)cc1NS(=O)(=O)c1ccccc1 | 4%
